{"data": "Assay results of several laboratories", "FLT3 D835Y": "Receptor-type tyrosine-protein kinase FLT3 (FLT3, Homo sapiens, UniProt P36888, D835Y)", "FLT3": "Receptor-type tyrosine-protein kinase FLT3 (FLT3, Homo sapiens, UniProt P36888)", "FLT3 F691L/ITD": "Receptor-type tyrosine-protein kinase FLT3 (FLT3, Homo sapiens, UniProt P36888, F691L/ITD)", "FLT3 N841I": "Receptor-type tyrosine-protein kinase FLT3 (FLT3, Homo sapiens, UniProt P36888, N841I)", "FLT3 D835V": "Receptor-type tyrosine-protein kinase FLT3 (FLT3, Homo sapiens, UniProt P36888, D835V)", "FLT3 K663Q": "Receptor-type tyrosine-protein kinase FLT3 (FLT3, Homo sapiens, UniProt P36888, K663Q)", "note": "Each line is one published result; the experiments were not run side by side."}
{"Compound": "N[C@H]1CCN(c2nccc(-c3cnn4ncccc34)n2)C1", "target": "FLT3 D835Y", "observed": "binding", "concentration": "1 µM", "endpoint": "remaining binding", "value": "97%"}
{"Compound": "Cc1ccc(C(=O)Nc2ccc(CN3CCN(C)CC3)c(C(F)(F)F)c2)cc1C#Cc1cnc2cccnn12", "target": "FLT3", "observed": "enzyme activity", "action": "inhibitor", "concentration": "23.5 nM", "endpoint": "remaining activity", "value": "58%"}
{"Compound": "O=C(c1ccc(Nc2nccc(-c3cc4ccccc4s3)n2)cc1)N1CCC(N2CCCC2)CC1", "target": "FLT3 F691L/ITD", "observed": "binding", "technique": "competition with immobilised ligand", "concentration": "1 µM", "endpoint": "remaining binding", "value": "19%"}
{"Compound": "O=C(NCCCC1CCCCC1)c1ccc(CNC(=O)c2cnn(-c3ccccc3)c2C(F)(F)F)cc1", "target": "Receptor-type tyrosine-protein kinase FLT3, autoinhibited (FLT3, Homo sapiens, UniProt P36888)", "observed": "cell-free assay", "technique": "competition with immobilised ligand", "concentration": "0.1 µM", "endpoint": "remaining binding", "value": "100%"}
{"Compound": "c1cnn2ncc(-c3ccnc(N4CCC45COC5)n3)c2c1", "target": "FLT3 N841I", "observed": "binding", "concentration": "1 µM", "endpoint": "remaining binding", "value": "72%"}
{"Compound": "O=C(NCCCN1CCOCC1)c1ccc(Nc2nccc(-c3cc4ccccc4s3)n2)cc1", "target": "FLT3 N841I", "observed": "binding", "technique": "competition with immobilised ligand", "concentration": "1 µM", "endpoint": "remaining binding", "value": "9.2%"}
{"Compound": "O=C(Nc1cccnn1)N1CCC(=Cc2cccc(Oc3ccc(C(F)(F)F)cn3)c2)CC1", "target": "FLT3 D835Y", "observed": "cell-free assay", "technique": "competition with immobilised ligand", "concentration": "1 µM", "endpoint": "remaining binding", "value": "100%"}
{"Compound": "O=C(c1ccc(Nc2ncc(Cl)c(-c3ccc(Cl)s3)n2)cc1)N1CCC(N2CCCC2)CC1", "target": "FLT3 F691L/ITD", "observed": "binding", "technique": "competition with immobilised ligand", "concentration": "1 µM", "endpoint": "remaining binding", "value": "1.8%"}
{"Compound": "CN(c1nccc(-c2cnn3ncccc23)n1)C1CC1", "target": "FLT3 D835V", "observed": "binding", "concentration": "1 µM", "endpoint": "remaining binding", "value": "78%"}
{"Compound": "CCCCN(CCCC)C(=O)CN1C[C@H](c2cc(OC)c3c(c2)OCO3)[C@@H](C(=O)O)[C@@H]1CC(C)(C)CCC", "target": "FLT3 N841I", "observed": "cell-free assay", "technique": "competition with immobilised ligand", "concentration": "1 µM", "endpoint": "remaining binding", "value": "100%"}
{"Compound": "Nc1ncnc2occ(-c3ccc(NC(=O)Nc4cc(C(F)(F)F)ccc4F)cc3)c12", "target": "FLT3 D835V", "observed": "cell-free assay", "action": "inhibitor", "concentration": "20 µM", "endpoint": "remaining signal", "value": "0%"}
{"Compound": "Cc1cnc(Nc2ccc(C(=O)N3CCC(N4CCCC4)CC3)cc2)nc1-c1cc2ccccc2s1", "target": "FLT3 K663Q", "observed": "binding", "technique": "competition with immobilised ligand", "concentration": "1 µM", "endpoint": "remaining binding", "value": "2.2%"}
{"Compound": "CC(=O)N1CCC(c2ccc(C(=O)NC(=N)N)cc2C(F)(F)F)CC1", "target": "FLT3", "observed": "cell-free assay", "technique": "competition with immobilised ligand", "concentration": "1 µM", "endpoint": "remaining binding", "value": "100%"}
{"Compound": "CC1CCCN1c1nccc(-c2cnn3ncccc23)n1 (stereo not shown)", "target": "FLT3 D835V", "observed": "binding", "concentration": "1 µM", "endpoint": "remaining binding", "value": "79%"}
{"Compound": "CC(C)CC(=O)N1CCc2nc(-c3ccc(Br)cc3)nc(N(C)Cc3ccccc3)c2C1", "target": "FLT3 F691L/ITD", "observed": "cell-free assay", "technique": "competition with immobilised ligand", "concentration": "0.1 µM", "endpoint": "remaining binding", "value": "68%"}
{"Compound": "C[C@@H]1CCN(c2nccc(-c3cnn4ncccc34)n2)C1", "target": "FLT3 K663Q", "observed": "binding", "concentration": "1 µM", "endpoint": "remaining binding", "value": "100%"}
